Experimental data taken from ChEMBL document CHEMBL1154522, “Aryl sulfamates are broad spectrum inactivators of sulfatases: effects on sulfatases from various sources” (Bioorg Med Chem Lett, 2009).

Assays:
[1] = Dissociation constant, pKa of the compound; format: physicochemical
[2] = Inhibition of abalone entrails type 8 recombinant sulfatase expressed in Escherichia coli by slow phase inactivation; parameters: species or system Haliotis corrugata
[3] = Inhibition of abalone entrails type 8 recombinant sulfatase expressed in Escherichia coli by fast phase inactivation; parameters: species or system Haliotis corrugata
Arylsulfatase = Arylsulfatase (Pseudomonas aeruginosa (strain ATCC 15692 / PAO1 / 1C / PRS 101 / LMG12228), UniProt P51691); experiment: Inhibition of Pseudomonas aeruginosa recombinant arylsulfatase A expressed in Escherichia coli
Arylsulfatase, sequence (P51691 whole entry): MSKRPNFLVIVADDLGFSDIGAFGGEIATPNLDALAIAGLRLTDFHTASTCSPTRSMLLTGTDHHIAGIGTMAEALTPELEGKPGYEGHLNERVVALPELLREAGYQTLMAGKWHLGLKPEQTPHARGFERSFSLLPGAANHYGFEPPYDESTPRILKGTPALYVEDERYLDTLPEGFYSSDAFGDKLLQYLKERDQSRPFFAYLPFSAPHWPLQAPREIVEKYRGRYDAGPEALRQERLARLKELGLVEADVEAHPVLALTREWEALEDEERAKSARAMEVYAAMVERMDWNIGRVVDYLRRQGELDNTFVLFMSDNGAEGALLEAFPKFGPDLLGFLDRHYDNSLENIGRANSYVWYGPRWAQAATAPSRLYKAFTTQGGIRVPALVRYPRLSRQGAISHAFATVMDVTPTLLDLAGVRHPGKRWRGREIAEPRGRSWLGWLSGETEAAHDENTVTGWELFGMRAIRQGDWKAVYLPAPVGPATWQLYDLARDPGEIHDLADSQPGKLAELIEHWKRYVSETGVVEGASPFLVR

[4] = Inhibition of Helix pomatia type H1 recombinant sulfatase expressed in Escherichia coli
How it was run: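 Snail sulfatase incubated at pH 7 with 0–500 µM 3-nitrophenyl sulfamate; residual activity plotted semi-logarithmically against time, and pseudo-first-order rates replotted against inactivator concentration to fit Ki and kinact (E + I ⇌ E·I → E–P).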

[5] = Chemical decomposition at pH 7 after 15 mins; details: buffer
[6] = Inhibition of Patella vulgata type 5 recombinant sulfatase expressed in Escherichia coli
How it was run: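 Limpet sulfatase at pH 7 with 0–12.5 mM sulfamate; semi-logarithmic plots of residual activity over time, inactivation rates replotted against concentration to give Ki and kinact.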

| pKa [1] | Ki (Arylsulfatase) | decomposed at 0.25 h [5] | Structure (SMILES) | Ki [2] | Ki [3] | Ki [4] | Ki [6] |
| --- | --- | --- | --- | --- | --- | --- | --- |
| 7.14 | – | – | O=[N+]([O-])c1ccc(OS(=O)(=O)O)cc1 | – | – | – | – |
| – | 0.13 µM | 4.2% | NS(=O)(=O)Oc1cccc([N+](=O)[O-])c1 | 5000 µM | 1600 µM | 35 µM | 980 µM |
